Measured values taken from the EternaBench riboswitch data.

Tested on: MS2 coat protein
Test: apparent Kd, MS2 coat protein; higher = weaker binding; RNA-MaP array; FMN 200 µM where present
In short: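 Two titrations, one without ligand and one with constant ligand, were run with SNAP-549-labelled MS2 coat protein from 0.7 or 1.5 nM, doubling to 3 µM. The targets were designs transcribed by stalled E. coli RNA polymerase on Illumina sequencing-chip clusters, in 100 mM Tris-HCl pH 7.5, 80 mM KCl, 4 mM MgCl2, BSA, DTT, yeast tRNA and Tween-20. The apparent Kd is the median of filtered per-cluster binding-curve fits, with green signal normalised to red-channel RNA signal and control-cluster median Fmax.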

[1] = designed as: OFF switch for flavin mononucleotide, no ligand
[2] = ligand present: flavin mononucleotide, designed as: OFF switch for flavin mononucleotide
[3] = designed as: ON switch for flavin mononucleotide, no ligand
[4] = ligand present: flavin mononucleotide, designed as: ON switch for flavin mononucleotide

Row | Sequence | apparent Kd [1] [nM] | apparent Kd [2] [nM] | apparent Kd [3] [nM] | apparent Kd [4] [nM]
1 | UGAUAGGACAGAGGAUAUGCCGAUAGGCUCUACUAUCGAAGAAUCCUCACAUGAGGAUCACCCAUGUAGAAGGCUGUCCUAUCU | 19.1 | 48 |  | 
2 | CAUUAAUUGAUUAUUGUAUUUAUACAGGAUAUGUAACAUGAGGAUCACCCAUGUAUACAUGGGAAACAGAAGGGUAUUUAUAGA | 31.9 | 25.6 |  | 
3 | AAAAAGUCAGGAUAUAUCAAAGCCUAUGAAAGUGGGAAAGGGUAGAAGGGACAUGAGGAUCACCCAUGUAAAAA | 52 | 50.3 |  | 
4 | GGAGAUACAUGAGGAUCACCCAUGUAGGAUAUCGAGUAUAUAUAUGGCGAAAGCCAUAUAUAUAUCGAGAAGGGCGUACACACC | 8.84 | 7.75 |  | 
5 | GACUCGCGCACAGGAUAUCCACGGAGCGGACGCGGAGAAGGGUGACAUGAGGAUCACCCAUGUACGUGAGUCUAGAUCACUUCC |  |  | 76.8 | 22.5
6 | AUACUAAAUGAAGGAUAUCUAAGCAUAAACCUGAGAGAAGGUCAUUUUUACAUGAGGAUCACCCAUGUUGUGAUUAAUGGGUAA | 201 | 366 |  | 
7 | AAUCGGGAGCAGAAGGCAUGUAAUAAGACAUGAGGAUCACCCAUGUAGUUAAGGCGAAAGCCGCAUGAGGAUAUGCUCCCGUAA |  |  | 5.26 | 4.99
8 | GGGUACAUCAGAGGAUAUCAUGUAAAUACAUGAGGAUCACCCAUGUCGAUGGAGACAUCGGAGAUUGAGAAGGCCGAUGUACCG |  |  | 292 | 13.4
9 | CCUGGAUCAUGAGGAUAUGGCACCUUAUUGGUGCCAGAAGGCAUGUCUUUUGACAUGAGGAUCACCCAUGUAAUAAAUUCCAGG |  |  | 933 | 131
10 | UUUACAUGAGGAUCACCCAUGUUUUGAAAGAUUAGUUUUGGUGAGGAUAUACAUGAUAAAGAAUUGUAGAAGGCACUGGGUACA |  |  | 45.4 | 28.6
11 | CAUGUUAUACAGGAUAUCCGUAUGUAAUUCGUCGGAGAAGGGUAUACAUGAGGAUCACCCAUGUAUUCCUAGCU | 16.1 | 20.8 |  | 
12 | AGGUAGCAAGGAUAUACAUGAGGAUCACCCAUGUAAAUGCACGUUUAGGCCCUGCUAUGUAGAAGGUGCACCCG | 17.3 | 16.8 |  | 
13 | AUCCUGCGAGGAUAUACAUAAUUUUUUUCAUUUUGACUCGAACAUGAGGAUCACCCAUGUAGAAGGUGCUACAC | 36.7 | 32.5 |  | 
14 | ACAAGAUCAGGAUAUACAUGAGGAUCACCCAUGUAUAUCAAAAAAGGGCCUUCUACAUGUAGAAGGGAUCUUGU | 13.1 | 12.1 |  | 
15 | UUGGACGUCGUAGCAUAUGUAGGAUAUUCCUACAUGAGGAUCACCCAUGUUGACAUGGAAGAAGGACAGAAGGACGAUGUCCAU |  |  | 146 | 5.47
16 | ACCUUACAUGAGGAUCACCCAUGUCAGGAUAUCUCGGGCGGCUGGAGACCAGCCGCCCAGAGAAGGGACGAGGA | 14.4 | 15.6 |  | 
17 | GUCAGCUCGUGAGGAUAUACAUCACUGCUUCGGCAGUGUAUUAAGAGCACAUGAGGAUCACCCAUGUAGAAGGCACGAGCUGAU | 16.3 | 24.1 |  | 
18 | GAAUAAUUGAUCCAAUUUAUCUACAUGAGGAUCACCCAUGUGCAGGAUAUCGUAAAAUUUAAUAACGAGAAGGGCAAGAACGGU | 135 | 385 |  | 
19 | GAGAAGAGGGAAGGAUAUACAUGAGGAUCACCCAUGUAGAUAGGUUUAAUAGGUUGUUGUAGUUUGUAGAAGGUCCGGUUUGUU | 17.8 | 16.7 |  | 
20 | CAGGUAGACUGAGGAUAUACAAUAAAGACCUAGUCUAUCUAGGUCUCUACAUGAGGAUCACCCAUGUAGAAGGCAGUCUGCCUG | 16 | 18.3 |  | 
21 | UGAUAGGACAGAGGAUAUACGGAUAGGAUCUACUAUCCUCCUUUAAUAACAUGAGGAUCACCCAUGUAGAAGGCUGUCCUAUCU | 15.3 | 24.2 |  | 
22 | UUGGGUUUGGGAGGAUAUGGGUAAAAUAAAGUACUAGAAGGCUUAAAUUAUUUUAUAGUUGUAUUACAUGAGGAUCACCCAUGU |  |  | 13.6 | 10.4
23 | GUAUGAGCGAUAGGAUAUACUGGGAUUGAAUGGGUAGAAGGAUUUCUAGUGGGAAAGACAUGAGGAUCACCCAUGUCGCGGACC |  |  | 37.9 | 35.4
24 | AAGAACGCAGGAUAUAUUAAGGGACAAAGAAGGAAGAAUAAACAUGAGGAUCACCCAUGUAGAAGGGCGAAGAA | 60.5 | 58 |  | 
25 | UGUGCGUAUGUGAGGAUAUGCUGGUCCUUGGAUCGGCAGAAGGCACAUGAGGAUCACCCAUGUGGUGUCGUUCG | 239 | 24 |  | 
26 | UUGGUUGUCGUAGGAUAUGUAGGAUAUUCCUACAUGAGGAUCACCCAUGUUCGCAUGGAAGAAGGACGGAAGGACGAUGACCAA |  |  | 233 | 153
27 | GGCUCUGCUCGAGGAUAUAGCUGCAUGUAGUGUCCUGAGGCACAUGAGGAUCACCCAUGUGUAGGCUAGAAGGCGACAGAGGCG | 188 | 276 |  | 
28 | GACAUACAUGAGGAUCACCCAUGUUCAAGCGGACAAGGAUAUGUGUGGAAACCAUACUAUACAGAAGGUGUCUGUC |  |  | 25.9 | 17.1

Row | Sequence | apparent Kd [1] [nM] | apparent Kd [2] [nM] | apparent Kd [3] [nM] | apparent Kd [4] [nM]
29 | GGUGCGUUUGUGAGGAUAUGCUGGUCCUUGGAUCGGCAGAAGGCACAUGAGGAUCACCCAUGUGGUGUCGUACC | 310 | 29.6 |  | 
30 | GACGGGUGGGUAGGAUAUGGCUAUGUCUCAUUGCUAGAAGGACCAGCUGCUACAUGAGGAUCACCCAUGUCGUAGUGCACCCAG |  |  | 189 | 13.1
31 | GCGGCCAACGUAGGAUAUCUUCAGCCACAGCACAUUGCUGUACAUGAGGAUCACCCAUGUCCUGGAGAGAAGGACGGACGGCAG |  |  | 37.7 | 8.73
32 | UAUUAUAUAGAGAAGGACAUGAGGAUCACCCAUGUCGCCGGGCCCGGGAAACCGGGCCCGGCCAUGUAGGAUAUCUAUAUGGUA | 4.96 | 5.86 |  | 
33 | UUGUAAACUAUCCGUACAUGAGGAUCACCCAUGUGCAAGAGCAGAAGGACGUGGCACUCGAGUACGUAGGAUAUGCAUGGAUGG |  |  | 27.1 | 9.59
34 | ACAUGGAAGCAGGAUAUGCUUGUUUAAUUGUUUGCAGAAGGGCUAACAUGAGGAUCACCCAUGUAAGAGGUCUA | 17 | 29.6 |  | 
35 | AAAUUUAACGAAGGAUAUGGUUACAUGAGGAUCACCCAUGUAAUGGUUGUGAUAUUGAUUAAGUUCCAGAAGGUCGUAUACAUA | 97.8 | 279 |  | 
36 | CUUCUCAAAGGAUAUCACGGUAAUAACAUGAGGAUCACCCAUGUGCAAUUCGUGUCCCUGUGAGAAGGUUGAGAAG | 10.5 | 18.2 |  | 
37 | AGCUUCGAAGGAUAUCCAGGUCCAGACAUGAGGAUCACCCAUGUGGUGAAGACGUUACCCGGAGAAGGUUGUGAGU | 70.5 | 61.7 |  | 
38 | AAAAGUACAGGAUAUACAUGAGGAUCACCCAUGUAGAAAGGAAGUGUAAAAAAAAAGUGUAGAAGGGUGCAUGA | 33.1 | 27.9 |  | 
39 | AUAUGAAAGAUAGGAUAUACUGAGGUUGAAUGGGUAGAAGGAUCGAUAGGGAAGAAUACAUGAGGAUCACCCAUGUUGUGGAUU |  |  | 81.7 | 51.9
40 | AACAUGUCAGGAUAUAUGACAUGGCUCUUCGGAGCAAGCUCAUAGAAGGGACAUGAGGAUCACCCAUGUAGAGC | 21.1 | 25.2 |  | 
41 | AGAAACUACGAGAAGGACAUGAGGAUCACCCAUGUAACCACUUAGUGGAAUGUAGGAUAUCGUAGUUUCAGGAUCGUGAGAUCA | 6.91 | 9.58 |  | 
42 | AGUAACAUACUCAACAUGAGGAUCACCCAUGUACUCUCAUGUAAGGAUAUACAAUCGUAUUGAUAGUAGAAGGUACCAAUUAAG |  |  | 845 | 685
43 | GUACGUGGACAGAAGGUGACAUGAGGAUCACCCAUGUUAGUUGAGGUACCAGCGAUCCGCGUGAUUGAGGAUAUGUCUGCGGGC | 16.1 | 42.4 |  | 
44 | GGACCGUCCAGAGUUGGCGGUCGGCAGGAUAUGACAUGAGGAUCACCCAUGUGAACUCCAUUGGGUCAGAAGGGCCACGACGAU | 25.2 | 94.7 |  | 
45 | CCUCAACAGUAGGAUAUCAUCAAACUAUUGUGAUGAGAAGGACUGACAUGAGGAUCACCCAUGUUGACGUGAUA | 63.4 | 51.7 |  | 
46 | AGGUCGUGAGGAUAUCGUCCCGUGAGCAGUAGUUGCGCGGGUGAGAAGGCACAUGAGGAUCACCCAUGUCAUCC | 24.9 | 74.4 |  | 
47 | AUUAAACAUGAGGAUCACCCAUGUCAACAAAGUCGAGGAUAUGGGCAUAUUAUCUUAUUACCAGAAGGCGAAUAAU |  |  | 390 | 44
48 | GGUCGUCAAGUCAGGAUAUCGUUUAGUCGAUGUAACGAGAAGGGACAUGAGGAUCACCCAUGUCGUCUCAUCAG | 18.9 | 24.8 |  | 
49 | UGUCGGAGCAGAGGAUAUUACAUGAGGAUCACCCAUGUAUGAACCAAUACCUGGAAACAGCAAUGUAAGAAGGCUGCUCCGACA | 12.5 | 141 |  | 
50 | GUGUACAGAGGAUAUAUAUGAGCAUGGAAACAUGCAACUUCACAUGAGGAUCACCCAUGUAGAAGGCUGUACAC | 14.2 | 14.3 |  | 
51 | GUGUACAGAGGAUAUAUAUGGGCAUGGAAACAUGCAACUUCACAUGAGGAUCACCCAUGUAGAAGGCUGUACAC | 27.3 | 182 |  | 
52 | AAUGGCCAAGGAUAUGAGACCUAAAACAUGAGGAUCACCCAUGUGGACUCAGCCGCGUGGUCAGAAGGUGGAACCA | 13.8 | 14.8 |  | 
53 | GCACGAGACUAAGGAUAUGGUGUAUCUACAUGAAACAUGAGGAUCACCCAUGUAGUAAGUAUGAUUCAGAAGGUAGAGACGUGC |  |  | 49.7 | 23
54 | GAGUGGUUGGGAGGAUAUGCAUUGUUAUUAAAUGCAGAAGGUUUUAACAUGAGGAUCACCCAUGUAGGACUAUUCCUGUGUUUC |  |  | 17.4 | 14.6
55 | GAAUAAUUGAUCCAAUUUAUCUACAUGAGGAUCACCCAUGUGCAGGAUAUCGUAAUAUUUAAUUACGAGAAGGGCAAGAACGGU | 281 | 425 |  | 
